# From PubChem
# RanGTP-Imp inh: inhibitors of RanGTP-importin-beta interaction, primary screen, biochemical, FRET, CFP-Ran, YFP-importin-beta, homogeneous | cell-free CFP-Ran/YFP-importin-beta FRET ratio | inhibition, % (test concentration not listed) | actives 1.1% (n = 300,000) | AID 2216;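 active = more than half of the replicate wells show a fall in the fluorescence ratio signal beyond about 16%, limit read from the data, passing the limit was not always enough; inconclusive = exactly half of the replicate wells pass the set limit; inactive = fewer than half of replicates pass the limit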;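 note: 0% = DMSO wells and 100% = Ran loaded with GDP instead of GTP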
# Runt-SMMHC FRET: inhibitors of human RUNX1 Runt domain binding to CBFb-SMMHC | AID 1434 | actives 0.74% (n = 220,000) | Cerulean-Runt/Venus-CBFb-SMMHC FRET ratio 530/480, 1 h | Q01196+Q13951 | inhibition, % at 20 µM;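 active = mean inhibition across duplicate retests at 20 µM reaching about 50%, limit read from the data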;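 note: 0% = DMSO wells and 100% = wells with excess untagged CBFb-SMMHC; inhibitors lower the FRET ratio by blocking Runt binding to CBFb-SMMHC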
# Hck-Nef inh: human Hck-Nef kinase inhibition; inhibition, % at 20 µM; AID 463187; P08631; Recombinant Hck-YEEI plus Nef, Z-Lyte FRET kinase assay; actives 0.68% (n = 220,000);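 active = Hck-Nef kinase inhibition above about 50%, limit read from the data; inactive = inhibition below that limit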;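 note: 0% = DMSO with Hck plus Nef and 100% = Hck alone without Nef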
# PERK inhibitor: human PERK inhibition, primary cell-based screen | actives 0.17% (n = 220,000) | inhibition, % at 5.6 µM | Q9NZJ5 | CHO PERK-DD fusion, SEAP luminescence translation reporter;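 active = inhibition above the mean inhibition of all tested compounds plus 3 SD, set separately per screening campaign, cut at about 2.9% in these data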;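 note: PERK kinase domain activated by AP20187 dimerizer at 100 nM; 0% = DMSO with dimerizer and 100% = rapamycin at 8.4 µM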
# Runt-CBFb FRET: blocks binding of human RUNX1 Runt domain to CBFb; Q01196+Q13951; Cerulean-Runt/Venus-CBFb FRET ratio 530/480, 1 h; inhibition, % at 20 µM; actives 0.46% (n = 220,000); AID 1496;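 active = inhibition over about 50% at 20 µM in the single-dose screen, limit read from the data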;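 note: 0% = DMSO wells and 100% = excess unlabeled CBFb competitor control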
#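 Measured by: fluorescence energy transfer, 422 nm excitation, 530/480 nm emission; test system: Cerulean-tagged RUNX1 Runt domain (FRET donor) fusion protein; buffer or medium: Tris pH 7.5 buffer with BSA; compound: one dose, 20 µM compound, 1% DMSO; times: two 1 h room-temperature incubations shielded from light; benchmarks: unlabeled CBFb 5 µM, positive control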
# eIF4E 4G PPI: inhibitors of eIF4E and eIF4G interaction in translation initiation; P63073+Q04637; TR-FRET eIF4E-eIF4GI(517-606) binding, 2 h; inhibition, % at 21.7 µM; actives 0.37% (n = 220,000); AID 782;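 active = inhibition above about 30%, limit read from the data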;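 note: 0% = full FRET control wells and 100% = background wells lacking eIF4GI fragment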
# Active calls of the source: *; ? = inconclusive; · = no result given; [ ] = another dose, or the depositor's remark. An excerpt weighted towards active compounds, which were near 2.2% of everything screened.
SMILES,RanGTP-Imp inh,Runt-SMMHC FRET,Hck-Nef inh,PERK inhibitor,Runt-CBFb FRET,eIF4E 4G PPI
CCn1c2ccccc2c2cc([N+](=O)[O-])ccc21,-1,-2,17,1,-3,1
Cc1ccc2ncccc2c1N,4,2,8,0,1,2
O=C(O)c1ccc(CSc2nnc(Cc3ccccc3)o2)cc1,7,0,1,0,-1,-8
CC(C)N1CCN(Cc2ccc(C#CC(C)(C)O)cc2)CC1CCO (stereo not drawn),1,·,22,0,·,1
CN(C)c1ccc(/C=C(\Cl)c2nc3ccccc3s2)cc1,·,81*,6,0,39,4
CCOc1cc(-c2cc(-c3ccc(N)cc3)nc(N)c2C#N)ccc1O,48*,80*,17,-1,46,·
O=C(Cc1cccs1)N=Nc1c(O)[nH]c2ccc(Br)cc12,6,-3,22,0,-3,-4
Cc1cccc2cc(C#N)c(NCCNS(=O)(=O)c3ccccc3)nc12,13,58*,22,1,26,-2
CCC1OC2(C)OC(=N)C1(C#N)C(C#N)(C#N)C2c1ccccc1 (stereo not drawn),33*,67,17,0,22,1
c1ccc(-c2nc(N3CCCCC3)nc3ccccc23)cc1,41*,118*,6,0,35,-3
CC(=O)N1CCc2c(sc(NC(=O)C3CCCN3S(=O)(=O)c3cccs3)c2C(N)=O)C1 (stereo not drawn),-6,·,·,·,·,·
O=C(NCc1ccccc1)/C(=C\c1ccc(O)cc1)NC(=O)c1ccco1,-3,·,·,·,·,·
CCOC(=O)c1cc2c(=O)n3ccccc3nc2n(C(C)C)c1=NC(=O)c1c(-c2ccccc2Cl)noc1C,1,88*,8,0,82*,0
O=[N+]([O-])c1ccc(C2=Nn3cnnc3SC2)cc1,-4,-2,16,1,1,62*
CC(C)Cc1nc(Cl)c(C#N)c2c1CCCC2,7,4,0,0,0,-2
COC(=O)c1ccc(N)cc1O,0,-3,1,-1,-2,0
O=C(NCCN1CCOCC1)c1ccc(/C=C2\Sc3ccccc3N(Cc3ccccc3F)C2=O)cc1,10,·,·,·,·,·
COCCCn1c(=NC(C)=O)c(C#N)cc2c(=O)n3cccc(C)c3nc21,82*,82*,39,1,57*,6
O=C1CN(C(=O)COC(=O)CCCOc2ccccc2)c2ccccc2N1,-2,-5,26,0,-2,3
COc1cccc(C2C(C#N)=C(C)NC3=C2C(=O)CC(C)(C)C3)c1 (stereo not drawn),2,55*,18,0,17,13
COCCn1c(=N)c(C(=O)NCCc2ccccc2)cc2c(=O)n3cccc(C)c3nc21,192*,·,104*,-1,·,·
CC1CN(c2sc(S(C)(=O)=O)nc2S(=O)(=O)c2ccc(Cl)cc2)CC(C)O1 (stereo not drawn),16*,·,·,·,·,·
Oc1c(C=Nc2cccc3cccnc23)sc2ccccc12,39*,18,1,1,35,5
Nc1ccccc1-c1nnc(SCc2ccccc2F)[nH]c1=O,1,-4,1,1,-2,33*[fluorescence artefact?]
Cc1ccn2cc(CCNC(=O)COc3ccccc3)nc2c1,-5,0,9,-1,0,2
CN1C(=O)/C(=C\C=C2/CCCN2C)N(C)C1=S,?,-31,20,1,-14,6
COc1ccccc1-c1cc(C(=O)NCCCN2CCOCC2)no1,2,·,·,·,·,·
CN(Cc1ccccc1)C(=O)Cn1cccc1C(=O)c1ccccc1,70*,3,-15,-1,1,-8
